Experimental data: ChEMBL document CHEMBL1123290, “Synthesis, antimalarial activity, and quantitative structure-activity relationships of tebuquine and a series of related 5-[(7-chloro-4-quinolinyl)amino]-3-[(alkylamino)methyl] [1,1'-biphenyl]-2-ols and N omega-oxides” (1986)

Tests used:
Assay type in all cases: functional
Plasmodium berghei [1] = assay: Antimalarial activity in primary screen
Plasmodium berghei [2] = assay: Change in mean survival time for control (average 6.2 days) versus treated mice (Mus musculus) 72 hrs after 5 mg/kg subcutaneous dose
Plasmodium berghei [3] = assay: Change in mean survival time for control (average 6.2 days) versus treated mice (Mus musculus) 72 hrs after 640 mg/kg subcutaneous dose
Plasmodium berghei [4] = assay: Change in mean survival time for control (average of 6.2 days) versus treated mice (Mus musculus) 72 hrs after 80 mg/kg subcutaneous dose
Plasmodium berghei [5] = assay: (§1) Change in mean survival time for control (average 6.2 days) versus treated mice (Mus musculus) 72 hrs after […] subcutaneous dose
Plasmodium berghei [6] = assay: Change in mean survival time for control (average 6.2 days) versus treated mice (Mus musculus) 72 hrs after 10 mg/kg subcutaneous dose
Plasmodium berghei [7] = assay: Change in mean survival time for control (average 6.2 days) versus treated mice (Mus musculus) 72 hrs after 160 mg/kg subcutaneous dose
Plasmodium berghei [8] = assay: Change in mean survival time for control (average 6.2 days) versus treated mice (Mus musculus) 72 hrs after […] subcutaneous dose
Plasmodium berghei [9] = assay: Change in mean survival time for control (average 6.2 days) versus treated mice (Mus musculus) 72 hrs after 20 mg/kg subcutaneous dose
Plasmodium berghei [10] = assay: Change in mean survival time for control (average 6.2 days) versus treated mice (Mus musculus) 72 hrs after 320 mg/kg subcutaneous dose
Plasmodium berghei [11] = assay: Difference in mean survival time in mice (Mus musculus) (control = 6.2 days) after single 40mg/kg subcutaneous dose 72hr post infection
Mus musculus [12] = assay: Antimalarial activity of compound administered as a single subcutaneous dose of 10mg/kg, 72 hrs post infection measured as number of mice (Mus musculus) surviving at 60 days post infection
Summary of the method: (§2)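 Mice were infected with a normal drug-sensitive Plasmodium berghei strain. At 72 h postinfection each received one subcutaneous dose of compound dissolved or suspended in peanut oil, in five-mouse groups per dose. The read-out was the number of mice alive at 60 days postinfection, which were scored as cured.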

Plasmodium berghei [13] = assay: Antimalarial activity as 60-day survivors in Plasmodium berghei infected mice (Mus musculus) after single 160mg/kg subcutaneous dose 72 hr post infection; summary of the method: as §2
Plasmodium berghei [14] = assay: Antimalarial activity as 60-day survivors in infected mice (Mus musculus) after single 320mg/kg subcutaneous dose 72 hr post infection; summary of the method: as §2
Mus musculus [15] = assay: Antimalarial activity, administered as a single subcutaneous dose of 640 mg/kg, 72 hrs post infection measured as number of mice (Mus musculus) surviving at 60 days post infection; summary of the method: as §2
Mus musculus [16] = assay: Compound was evaluated for parenteral antimalarial activity against Plasmodium berghei in mice (Mus musculus) after single dose (40 mg/kg subcutaneous); no of mice (Mus musculus) surviving at 60 days post infection, 3 cured; summary of the method: as §2
Mus musculus [17] = assay: Antimalarial activity, administered as a single subcutaneous dose of 80 mg/kg, 72 hrs post infection measured as number of mice (Mus musculus) surviving at 60 days post infection; summary of the method: as §2
Mus musculus [18] = assay: Delta MST, difference in mean survival time of the control mice (an average of 6.2 days) from the mean survival time of the treated mice after a single sc dose of 1.25 mg/kg, 72-h postinfection; conditions: route subcutaneous
Plasmodium berghei [19] = assay: Antimalarial activity as 60-day survivors in infected mice (Mus musculus) after single 20 mg/kg subcutaneous dose 72hr post infection; summary of the method: as §2
Mus musculus [20] = assay: Antimalarial activity, administered as a single subcutaneous dose of 40 mg/kg, 72 hrs post infection measured as number of mice (Mus musculus) surviving at 60 days post infection; summary of the method: as §2
Mus musculus [21] = assay: Delta MST, difference in mean survival time of the control mice (an average of 6.2 days) from the mean survival time of the treated mice after a single sc dose of 160 mg/kg, 72-h postinfection; conditions: route subcutaneous
Mus musculus [22] = assay: Antimalarial activity of compound administered as a single subcutaneous dose of 20 mg/kg, 72 hrs post infection measured as number of mice (Mus musculus) surviving at 60 days post infection; summary of the method: as §2
Mus musculus [23] = assay: Antimalarial activity of compound administered as a single subcutaneous dose of 320 mg/kg, 72 hrs post infection measured as number of mice (Mus musculus) surviving at 60 days post infection; summary of the method: as §2
Mus musculus [24] = assay: Antimalarial activity of compound administered as a single subcutaneous dose of 80mg/kg, 72-h postinfection measured as number of mice (Mus musculus) surviving at 60 days postinfection; summary of the method: as §2
Mus musculus [25] = assay: Antimalarial activity of compound administered as a single subcutaneous dose of 160mg/kg, 72-h postinfection measured as number of mice (Mus musculus) surviving at 60 days postinfection; summary of the method: as §2
Mus musculus [26] = assay: Antimalarial activity of compound administered as a single subcutaneous dose of 40 mg/kg, 72-h postinfection measured as number of mice (Mus musculus) surviving at 60 days postinfection; summary of the method: as §2
Mus musculus [27] = assay: Compound was evaluated for parenteral antimalarial activity against Plasmodium berghei in mice (Mus musculus) after single dose (1.25 mg/kg subcutaneously)
Plasmodium berghei [28] = assay: Change in mean survival time of Plasmodium berghei infected mice (Mus musculus) on 1.25 mg/kg subcutaneous dose
Plasmodium berghei [29] = assay: Difference in mean survival time of Plasmodium berghei infected mice (Mus musculus) after 10 mg/kg subcutaneous dose
Plasmodium berghei [30] = assay: Change in mean survival time for control (average 6.2 days) versus treated mice (Mus musculus) after 160 mg/kg subcutaneous dose
Plasmodium berghei [31] = assay: Change in mean survival time of Plasmodium berghei infected mice (Mus musculus) after […] subcutaneous dose
Plasmodium berghei [32] = assay: Change in mean survival time for control (average 6.2 days) versus treated mice (Mus musculus) after 20 mg/kg subcutaneous dose
Plasmodium berghei [33] = assay: Change in mean survival time for control (average 6.2 days) versus treated mice (Mus musculus) after 320 mg/kg subcutaneous dose
Plasmodium berghei [34] = assay: Change in mean survival time for control (average 6.2 days) versus treated mice (Mus musculus) after 40 mg/kg subcutaneous dose
Plasmodium berghei [35] = assay: Change in mean survival time of Plasmodium berghei infected mice (Mus musculus) after 5 mg/kg subcutaneous dose
Plasmodium berghei [36] = assay: Change in mean survival time in control (average 6.2 days) versus treated mice (Mus musculus) after 80 mg/kg subcutaneous dose
Plasmodium berghei [37] = assay: as §1; remark: listed apart in the source
Mus musculus [38] = assay: Compound was evaluated for parenteral antimalarial activity against Plasmodium berghei in mice (Mus musculus) after single dose (mg/kg subcutaneously) 20
Mus musculus [39] = assay: Compound was evaluated for parenteral antimalarial activity against Plasmodium berghei in mice (Mus musculus) after single dose (mg/kg subcutaneously) 40
Mus musculus [40] = assay: Compound was evaluated for parenteral antimalarial activity against Plasmodium berghei in mice (Mus musculus) after single dose (80 mg/kg subcutaneously)

CCN(CC)Cc1cc(Nc2ccnc3cc(Cl)ccc23)cc(-c2cccc(C(F)(F)F)c2)c1O
ED30 (Plasmodium berghei [1]): 16.3 mg/kg
Delta MST (Plasmodium berghei [2]): 13.5 days
Delta MST (Plasmodium berghei [3]): 17.9 days
Delta MST (Plasmodium berghei [4]): 28.2 days
Delta MST (Plasmodium berghei [5]): 0.5 days
Delta MST (Plasmodium berghei [6]): 15.2 days
Delta MST (Plasmodium berghei [7]): 21.9 days
Delta MST (Plasmodium berghei [8]): 9.7 days
Delta MST (Plasmodium berghei [9]): 23.7 days
Delta MST (Plasmodium berghei [10]): 21.9 days
Delta MST (Plasmodium berghei [11]): 31.4 days
No. of mice cured (Mus musculus [12]): 1
No. of mice cured (Plasmodium berghei [13]): 4
No. of mice cured (Plasmodium berghei [14]): 3
No. of mice cured (Mus musculus [15]): 3
No. of mice cured (Mus musculus [16]): 3
No. of mice cured (Mus musculus [17]): 2

Oc1c(CNC2CCCCC2)cc(Nc2ccnc3cc(Cl)ccc23)cc1-c1ccc(Cl)cc1
Delta MST (Plasmodium berghei [2]): 1.5 days
Delta MST (Plasmodium berghei [3]): 17.6 days
Delta MST (Plasmodium berghei [4]): 23.6 days
Delta MST (Plasmodium berghei [6]): 4.1 days
Delta MST (Plasmodium berghei [7]): 20.6 days
Delta MST (Plasmodium berghei [8]): 0.5 days
Delta MST (Plasmodium berghei [9]): 12.9 days
Delta MST (Plasmodium berghei [10]): -0.4 days
Delta MST (Plasmodium berghei [11]): 17.9 days
No. of mice cured (Plasmodium berghei [13]): 4
No. of mice cured (Plasmodium berghei [14]): 4
No. of mice cured (Mus musculus [15]): 4
Delta MST (Mus musculus [18]): 0.7 days
No. of mice cured (Mus musculus [17]): 3

CCN(CC)Cc1cc(Nc2ccnc3cc(Cl)ccc23)cc(-c2cccc(Cl)c2)c1O
ED30 (Plasmodium berghei [1]): 17.3 mg/kg
Delta MST (Plasmodium berghei [2]): 3.9 days
Delta MST (Plasmodium berghei [3]): 21.9 days
Delta MST (Plasmodium berghei [5]): 0.3 days
Delta MST (Plasmodium berghei [6]): 15.5 days
Delta MST (Plasmodium berghei [8]): 1.3 days
Delta MST (Plasmodium berghei [9]): 22.4 days
Delta MST (Plasmodium berghei [11]): 29.4 days
No. of mice cured (Plasmodium berghei [13]): 4
No. of mice cured (Plasmodium berghei [19]): 1
No. of mice cured (Plasmodium berghei [14]): 5
No. of mice cured (Mus musculus [20]): 3
No. of mice cured (Mus musculus [15]): 4
Delta MST (Mus musculus [21]): 31.9 days
No. of mice cured (Mus musculus [17]): 2

CC(C)(C)NCc1cc(Nc2ccnc3cc(Cl)ccc23)cc(-c2ccccc2)c1O
Delta MST (Plasmodium berghei [2]): 13.7 days
Delta MST (Plasmodium berghei [3]): 13 days
Delta MST (Plasmodium berghei [4]): 27.3 days
Delta MST (Plasmodium berghei [5]): 0.3 days
Delta MST (Plasmodium berghei [6]): 29.5 days
Delta MST (Plasmodium berghei [7]): 12.8 days
Delta MST (Plasmodium berghei [8]): 5.3 days
Delta MST (Plasmodium berghei [9]): 14.8 days
Delta MST (Plasmodium berghei [10]): 12.3 days
Delta MST (Plasmodium berghei [11]): 20.2 days
No. of mice cured (Mus musculus [15]): 1
No. of mice cured (Mus musculus [22]): 1
No. of mice cured (Mus musculus [23]): 1
No. of mice cured (Mus musculus [24]): 1
No. of mice cured (Mus musculus [25]): 1
No. of mice cured (Mus musculus [26]): 2

CCN(CC)Cc1cc(Nc2cc[n+]([O-])c3cc(Cl)ccc23)cc(-c2cccc(C(F)(F)F)c2)c1O
ED30 (Plasmodium berghei [1]): 113 mg/kg
Delta MST (Mus musculus [27]): 0.3
Delta MST (Plasmodium berghei [28]): 0.3 days
Delta MST (Plasmodium berghei [29]): 1.1 days
Delta MST (Plasmodium berghei [30]): 21.1 days
Delta MST (Plasmodium berghei [31]): -0.1 days
Delta MST (Plasmodium berghei [32]): 5.9 days
Delta MST (Plasmodium berghei [33]): 24.9 days
Delta MST (Plasmodium berghei [34]): 8.5 days
Delta MST (Plasmodium berghei [35]): 0.3 days
Delta MST (Plasmodium berghei [36]): 11.7 days
Delta MST (Plasmodium berghei [37]): 27.9 days
No. of mice cured (Plasmodium berghei [14]): 1
No. of mice cured (Mus musculus [15]): 4

CCN(CC)Cc1cc(Nc2cc[n+]([O-])c3cc(Cl)ccc23)cc(CN(CC)CC)c1O
Delta MST (Mus musculus [38]): 3.9 days
Delta MST (Mus musculus [39]): 6.9 days
Delta MST (Mus musculus [40]): 8.5 days
No. of mice cured (Plasmodium berghei [13]): 1
No. of mice cured (Plasmodium berghei [14]): 3
No. of mice cured (Mus musculus [15]): 3

CC(C)CNCc1cc(Nc2ccnc3cc(Cl)ccc23)cc(-c2ccc(Cl)cc2)c1O
Delta MST (Plasmodium berghei [2]): 5.2 days
Delta MST (Plasmodium berghei [3]): 13.4 days
Delta MST (Plasmodium berghei [5]): 0.8 days
Delta MST (Plasmodium berghei [6]): 14.8 days
Delta MST (Plasmodium berghei [7]): 4.9 days
Delta MST (Plasmodium berghei [8]): 2 days
Delta MST (Plasmodium berghei [9]): 19.6 days
Delta MST (Plasmodium berghei [10]): 11.3 days
No. of mice cured (Mus musculus [22]): 2
No. of mice cured (Mus musculus [23]): 2
No. of mice cured (Mus musculus [24]): 5
No. of mice cured (Mus musculus [25]): 2
No. of mice cured (Mus musculus [26]): 5
